Assay results as given in paper PMC8232391 (Drug Design, Development and Therapy, 2021).

Tests used:
[1] = Stability of DUV in spiked human plasma samples; type: in vitro ADME
[2] = Stability of stock and working standard solutions of DUV; type: physicochemical; details: refrigerator temperature (8°C) for 30 days
In short: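 Stock solutions (1.0 mg mL–1 in acetonitrile) and working standards diluted in mobile phase were held 24 h at room temperature and 30 days refrigerated (below 10°C). They were then analysed by the HPLC-FD method against freshly spiked calibration standards.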

## C[C@H](Nc1ncnc2[nH]cnc12)c1cc2cccc(Cl)c2c(=O)n1-c1ccccc1 [DUV, 8-chloro-2-phenyl-3-[(1S)-1-(7H-purin-6-ylamino)ethyl]isoquinolin-1-one]
[1]; autosampler storage conditions
  Time stable in spiked human plasma: ≥ 48 h
[1]; room temperature on the bench
  Time stable in spiked human plasma: ≥ 6 h
[1]; three freeze–thaw cycles
  Stability in spiked human plasma: stable
[1]; −80°C for 60 days
  Stability in spiked human plasma: stable
[2]
  Stability of stock and working standard solutions: stable
